Data taken from ChEMBL document CHEMBL2390926, “Identification of novel FLT3 kinase inhibitors” (Eur J Med Chem, 2013).
The source made the active and inactive calls. The calls are words filed in the database; no cut-off is given here.

How the values were obtained:
Assay type in all cases: cell-based
Settings in all cases: BaF3
[1] = target: Fibroblast growth factor receptor 3 (Homo sapiens) (UniProt P22607); test: Inhibition of FGFR3 (unknown origin) transfected in mouse Ba/F3 cells at 5 uM after 24 hrs
Chain of Fibroblast growth factor receptor 3 (Homo sapiens) (P22607 23-806 limits assumed): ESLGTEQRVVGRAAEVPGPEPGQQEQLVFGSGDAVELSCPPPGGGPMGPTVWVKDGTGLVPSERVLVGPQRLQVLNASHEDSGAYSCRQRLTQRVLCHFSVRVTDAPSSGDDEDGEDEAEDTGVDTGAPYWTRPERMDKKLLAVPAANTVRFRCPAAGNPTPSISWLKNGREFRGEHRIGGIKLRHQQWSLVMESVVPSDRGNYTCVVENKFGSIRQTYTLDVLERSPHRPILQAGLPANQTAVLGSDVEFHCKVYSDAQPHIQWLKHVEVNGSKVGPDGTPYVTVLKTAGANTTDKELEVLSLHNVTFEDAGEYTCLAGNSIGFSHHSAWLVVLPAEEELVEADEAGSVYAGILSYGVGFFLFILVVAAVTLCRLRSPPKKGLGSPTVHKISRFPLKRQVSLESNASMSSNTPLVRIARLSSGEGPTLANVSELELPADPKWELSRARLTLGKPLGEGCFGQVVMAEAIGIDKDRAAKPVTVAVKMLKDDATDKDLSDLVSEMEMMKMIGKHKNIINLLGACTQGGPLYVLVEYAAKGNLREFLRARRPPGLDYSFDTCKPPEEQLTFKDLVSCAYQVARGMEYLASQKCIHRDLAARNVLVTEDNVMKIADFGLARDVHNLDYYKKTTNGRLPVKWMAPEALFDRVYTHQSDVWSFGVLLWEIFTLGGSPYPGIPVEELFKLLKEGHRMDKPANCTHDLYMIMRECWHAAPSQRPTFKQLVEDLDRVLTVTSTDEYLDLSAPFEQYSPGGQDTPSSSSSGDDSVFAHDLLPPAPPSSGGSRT
Procedure, shortened: (§1)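 Kinase specificity panel: each Ba/F3 line transformed with one of 24 tyrosine kinases depends on that kinase to grow. Cells were given compound at 1 or 5 µM for 24 h, with DMSO as comparator. Percentage growth was read by ATP-lite luminescence and reported as mean ± SEM.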

[2] = target: T1, Ephrin type-A receptor 1 (Homo sapiens) (UniProt P21709); test: Inhibition of EPHA1 (unknown origin) transfected in mouse Ba/F3 cells at 5 uM after 24 hrs; procedure, shortened: as §1
T1 sequence (whole entry): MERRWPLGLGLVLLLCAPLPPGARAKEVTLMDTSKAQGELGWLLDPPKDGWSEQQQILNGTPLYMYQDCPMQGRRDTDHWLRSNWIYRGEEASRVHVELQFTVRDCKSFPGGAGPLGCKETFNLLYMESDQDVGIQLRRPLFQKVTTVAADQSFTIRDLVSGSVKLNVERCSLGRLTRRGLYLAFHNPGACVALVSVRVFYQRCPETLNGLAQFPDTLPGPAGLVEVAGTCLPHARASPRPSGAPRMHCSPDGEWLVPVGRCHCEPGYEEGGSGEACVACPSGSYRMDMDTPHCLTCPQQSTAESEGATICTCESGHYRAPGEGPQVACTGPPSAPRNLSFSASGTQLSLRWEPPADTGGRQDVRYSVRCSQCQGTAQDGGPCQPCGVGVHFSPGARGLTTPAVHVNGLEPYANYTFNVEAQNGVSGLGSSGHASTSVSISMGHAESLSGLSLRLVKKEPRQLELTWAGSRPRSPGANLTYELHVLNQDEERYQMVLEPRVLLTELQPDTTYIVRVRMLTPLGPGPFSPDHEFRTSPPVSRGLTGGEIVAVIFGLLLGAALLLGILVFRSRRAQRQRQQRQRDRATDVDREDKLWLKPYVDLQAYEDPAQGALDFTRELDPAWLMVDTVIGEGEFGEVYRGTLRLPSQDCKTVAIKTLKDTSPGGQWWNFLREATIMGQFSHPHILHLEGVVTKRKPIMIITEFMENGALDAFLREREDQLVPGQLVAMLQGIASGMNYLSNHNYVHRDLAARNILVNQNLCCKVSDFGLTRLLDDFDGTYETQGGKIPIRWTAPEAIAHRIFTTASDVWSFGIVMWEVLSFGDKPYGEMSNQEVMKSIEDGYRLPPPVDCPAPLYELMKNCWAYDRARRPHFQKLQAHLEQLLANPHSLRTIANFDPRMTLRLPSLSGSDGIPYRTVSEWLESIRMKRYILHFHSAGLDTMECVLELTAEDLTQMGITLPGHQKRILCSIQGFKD

[3] = target: Tyrosine-protein kinase ABL2 (Homo sapiens) (UniProt P42684); test: Inhibition of ABL2 (unknown origin) transfected in mouse Ba/F3 cells at 5 uM after 24 hrs; procedure, shortened: as §1
Chain of Tyrosine-protein kinase ABL2 (Homo sapiens) (P42684 whole entry): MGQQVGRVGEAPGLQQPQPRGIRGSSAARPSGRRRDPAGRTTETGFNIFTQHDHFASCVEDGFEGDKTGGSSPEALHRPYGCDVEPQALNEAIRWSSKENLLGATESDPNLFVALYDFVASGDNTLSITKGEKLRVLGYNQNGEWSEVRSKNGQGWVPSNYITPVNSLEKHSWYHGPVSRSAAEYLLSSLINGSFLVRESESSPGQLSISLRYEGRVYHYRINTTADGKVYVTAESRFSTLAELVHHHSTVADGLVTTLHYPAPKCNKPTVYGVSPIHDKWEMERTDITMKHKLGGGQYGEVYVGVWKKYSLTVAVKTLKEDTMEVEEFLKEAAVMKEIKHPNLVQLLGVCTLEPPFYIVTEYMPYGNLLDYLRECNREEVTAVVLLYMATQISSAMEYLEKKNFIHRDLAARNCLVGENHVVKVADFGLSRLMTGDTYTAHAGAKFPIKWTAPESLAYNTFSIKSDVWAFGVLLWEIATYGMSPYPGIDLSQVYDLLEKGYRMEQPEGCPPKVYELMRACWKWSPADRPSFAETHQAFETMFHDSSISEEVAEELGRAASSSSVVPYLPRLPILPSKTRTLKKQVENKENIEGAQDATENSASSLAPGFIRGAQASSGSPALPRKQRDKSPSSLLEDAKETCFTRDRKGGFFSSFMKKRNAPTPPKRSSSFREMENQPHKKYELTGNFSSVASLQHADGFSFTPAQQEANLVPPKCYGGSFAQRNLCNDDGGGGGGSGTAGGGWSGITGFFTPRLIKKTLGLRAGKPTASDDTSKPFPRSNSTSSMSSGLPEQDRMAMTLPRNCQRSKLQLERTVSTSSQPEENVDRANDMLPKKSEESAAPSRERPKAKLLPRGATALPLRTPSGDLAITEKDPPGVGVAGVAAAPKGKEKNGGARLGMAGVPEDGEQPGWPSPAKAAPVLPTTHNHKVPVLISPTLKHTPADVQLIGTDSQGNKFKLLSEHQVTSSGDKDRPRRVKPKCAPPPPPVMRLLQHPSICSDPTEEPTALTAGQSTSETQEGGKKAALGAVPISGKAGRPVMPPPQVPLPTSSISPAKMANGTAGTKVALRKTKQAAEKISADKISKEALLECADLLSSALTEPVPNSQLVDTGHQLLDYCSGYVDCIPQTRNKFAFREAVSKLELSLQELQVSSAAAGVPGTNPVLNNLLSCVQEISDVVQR

[4] = target: Vascular endothelial growth factor receptor 3 (Homo sapiens) (UniProt P35916); test: Inhibition of FLT4 (unknown origin) transfected in mouse Ba/F3 cells at 5 uM after 24 hrs; procedure, shortened: as §1
[5] = target: Tyrosine-protein kinase HCK (Homo sapiens) (UniProt P08631); test: Inhibition of HCK (unknown origin) transfected in mouse Ba/F3 cells at 5 uM after 24 hrs; procedure, shortened: as §1
Chain of Tyrosine-protein kinase HCK (Homo sapiens) (P08631 2-526 limits assumed): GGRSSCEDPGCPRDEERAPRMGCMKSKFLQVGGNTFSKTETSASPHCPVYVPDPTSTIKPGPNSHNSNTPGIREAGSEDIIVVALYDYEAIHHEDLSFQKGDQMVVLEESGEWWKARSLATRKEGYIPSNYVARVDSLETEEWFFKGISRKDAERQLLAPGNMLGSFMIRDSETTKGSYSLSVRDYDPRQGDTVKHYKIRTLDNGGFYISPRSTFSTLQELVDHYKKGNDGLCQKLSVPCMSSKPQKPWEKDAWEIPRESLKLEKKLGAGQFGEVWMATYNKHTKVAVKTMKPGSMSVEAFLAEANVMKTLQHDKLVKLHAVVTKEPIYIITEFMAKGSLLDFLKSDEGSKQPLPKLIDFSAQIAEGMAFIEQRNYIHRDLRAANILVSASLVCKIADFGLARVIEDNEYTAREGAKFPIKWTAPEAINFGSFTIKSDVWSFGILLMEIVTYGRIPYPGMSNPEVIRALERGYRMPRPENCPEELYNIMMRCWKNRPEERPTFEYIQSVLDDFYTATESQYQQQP

[6] = target: T2, Tyrosine-protein kinase Mer (Homo sapiens) (UniProt Q12866); test: Inhibition of MERTK (unknown origin) transfected in mouse Ba/F3 cells at 5 uM after 24 hrs
T2 sequence (whole entry): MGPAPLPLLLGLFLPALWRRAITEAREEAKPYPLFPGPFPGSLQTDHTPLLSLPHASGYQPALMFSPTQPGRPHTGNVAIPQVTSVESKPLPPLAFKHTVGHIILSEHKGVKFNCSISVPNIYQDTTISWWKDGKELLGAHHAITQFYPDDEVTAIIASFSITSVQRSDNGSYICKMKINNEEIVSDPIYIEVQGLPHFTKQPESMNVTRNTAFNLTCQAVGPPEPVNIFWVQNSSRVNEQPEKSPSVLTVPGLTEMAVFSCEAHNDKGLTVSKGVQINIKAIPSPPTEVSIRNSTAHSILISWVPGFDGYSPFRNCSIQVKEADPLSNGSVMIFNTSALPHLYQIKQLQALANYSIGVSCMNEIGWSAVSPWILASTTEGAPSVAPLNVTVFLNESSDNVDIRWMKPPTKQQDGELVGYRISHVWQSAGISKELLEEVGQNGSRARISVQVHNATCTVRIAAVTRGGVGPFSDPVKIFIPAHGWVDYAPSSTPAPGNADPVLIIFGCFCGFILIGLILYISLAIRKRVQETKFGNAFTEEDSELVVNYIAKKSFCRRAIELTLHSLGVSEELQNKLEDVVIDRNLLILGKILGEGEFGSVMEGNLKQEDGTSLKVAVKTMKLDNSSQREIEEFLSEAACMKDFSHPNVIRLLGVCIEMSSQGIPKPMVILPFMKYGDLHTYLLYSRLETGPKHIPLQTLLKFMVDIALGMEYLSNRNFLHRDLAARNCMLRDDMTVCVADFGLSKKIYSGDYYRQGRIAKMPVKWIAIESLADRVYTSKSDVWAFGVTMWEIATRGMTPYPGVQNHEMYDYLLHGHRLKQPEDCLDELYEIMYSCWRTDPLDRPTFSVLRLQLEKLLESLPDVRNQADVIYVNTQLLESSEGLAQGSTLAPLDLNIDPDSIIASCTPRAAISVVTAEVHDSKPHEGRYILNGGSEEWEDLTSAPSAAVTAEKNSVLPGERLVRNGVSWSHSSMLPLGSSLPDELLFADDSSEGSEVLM

[7] = target: Ephrin type-A receptor 5 (Homo sapiens) (UniProt P54756); test: Inhibition of EPHA5 (unknown origin) transfected in mouse Ba/F3 cells at 5 uM after 24 hrs; procedure, shortened: as §1
[8] = target: Insulin-like growth factor 1 receptor (Homo sapiens) (UniProt P08069); test: Inhibition of IGF1R (unknown origin) transfected in mouse Ba/F3 cells at 5 uM after 24 hrs; procedure, shortened: as §1
Chain of Insulin-like growth factor 1 receptor (Homo sapiens) (P08069 31-736 limits assumed): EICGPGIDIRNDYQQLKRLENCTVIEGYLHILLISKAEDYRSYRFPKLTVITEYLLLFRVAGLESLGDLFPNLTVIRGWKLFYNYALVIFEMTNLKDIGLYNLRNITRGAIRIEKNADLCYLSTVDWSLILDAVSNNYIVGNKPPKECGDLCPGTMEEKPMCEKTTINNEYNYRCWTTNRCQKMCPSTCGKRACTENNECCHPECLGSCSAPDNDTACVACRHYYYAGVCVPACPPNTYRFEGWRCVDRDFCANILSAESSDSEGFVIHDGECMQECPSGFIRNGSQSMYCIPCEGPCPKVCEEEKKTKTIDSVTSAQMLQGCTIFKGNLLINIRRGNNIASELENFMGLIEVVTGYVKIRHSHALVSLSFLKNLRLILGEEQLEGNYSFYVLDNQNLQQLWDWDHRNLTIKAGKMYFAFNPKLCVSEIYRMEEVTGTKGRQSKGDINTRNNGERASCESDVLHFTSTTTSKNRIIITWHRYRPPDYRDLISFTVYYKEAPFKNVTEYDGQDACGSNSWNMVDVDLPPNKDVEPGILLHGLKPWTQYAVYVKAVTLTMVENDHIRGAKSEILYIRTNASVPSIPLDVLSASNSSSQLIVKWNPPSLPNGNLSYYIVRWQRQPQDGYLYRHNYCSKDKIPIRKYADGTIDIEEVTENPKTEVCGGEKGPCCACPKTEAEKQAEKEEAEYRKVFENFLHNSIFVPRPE
Chain of Insulin-like growth factor 1 receptor (Homo sapiens) (P08069 741-1367 limits assumed): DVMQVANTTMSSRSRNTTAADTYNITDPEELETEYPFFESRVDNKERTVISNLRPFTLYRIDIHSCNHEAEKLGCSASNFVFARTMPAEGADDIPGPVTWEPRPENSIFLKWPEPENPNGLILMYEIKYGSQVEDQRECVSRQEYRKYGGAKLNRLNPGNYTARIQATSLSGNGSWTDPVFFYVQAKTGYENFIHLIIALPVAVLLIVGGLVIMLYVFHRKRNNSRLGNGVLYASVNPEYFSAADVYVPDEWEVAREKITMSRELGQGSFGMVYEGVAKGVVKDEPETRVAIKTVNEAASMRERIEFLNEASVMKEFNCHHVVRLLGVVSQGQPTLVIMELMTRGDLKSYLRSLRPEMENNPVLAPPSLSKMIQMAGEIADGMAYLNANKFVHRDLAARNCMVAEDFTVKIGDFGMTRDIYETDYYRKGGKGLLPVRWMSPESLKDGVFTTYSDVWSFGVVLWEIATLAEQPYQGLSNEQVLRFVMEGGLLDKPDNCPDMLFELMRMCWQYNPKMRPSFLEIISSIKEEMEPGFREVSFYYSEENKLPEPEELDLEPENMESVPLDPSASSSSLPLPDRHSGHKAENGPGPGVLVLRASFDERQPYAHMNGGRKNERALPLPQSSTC

[9] = target: Epidermal growth factor receptor (Homo sapiens) (UniProt P00533); test: Inhibition of EGFR (unknown origin) transfected in mouse Ba/F3 cells at 5 uM after 24 hrs; procedure, shortened: as §1
Chain of Epidermal growth factor receptor (Homo sapiens) (P00533 whole entry): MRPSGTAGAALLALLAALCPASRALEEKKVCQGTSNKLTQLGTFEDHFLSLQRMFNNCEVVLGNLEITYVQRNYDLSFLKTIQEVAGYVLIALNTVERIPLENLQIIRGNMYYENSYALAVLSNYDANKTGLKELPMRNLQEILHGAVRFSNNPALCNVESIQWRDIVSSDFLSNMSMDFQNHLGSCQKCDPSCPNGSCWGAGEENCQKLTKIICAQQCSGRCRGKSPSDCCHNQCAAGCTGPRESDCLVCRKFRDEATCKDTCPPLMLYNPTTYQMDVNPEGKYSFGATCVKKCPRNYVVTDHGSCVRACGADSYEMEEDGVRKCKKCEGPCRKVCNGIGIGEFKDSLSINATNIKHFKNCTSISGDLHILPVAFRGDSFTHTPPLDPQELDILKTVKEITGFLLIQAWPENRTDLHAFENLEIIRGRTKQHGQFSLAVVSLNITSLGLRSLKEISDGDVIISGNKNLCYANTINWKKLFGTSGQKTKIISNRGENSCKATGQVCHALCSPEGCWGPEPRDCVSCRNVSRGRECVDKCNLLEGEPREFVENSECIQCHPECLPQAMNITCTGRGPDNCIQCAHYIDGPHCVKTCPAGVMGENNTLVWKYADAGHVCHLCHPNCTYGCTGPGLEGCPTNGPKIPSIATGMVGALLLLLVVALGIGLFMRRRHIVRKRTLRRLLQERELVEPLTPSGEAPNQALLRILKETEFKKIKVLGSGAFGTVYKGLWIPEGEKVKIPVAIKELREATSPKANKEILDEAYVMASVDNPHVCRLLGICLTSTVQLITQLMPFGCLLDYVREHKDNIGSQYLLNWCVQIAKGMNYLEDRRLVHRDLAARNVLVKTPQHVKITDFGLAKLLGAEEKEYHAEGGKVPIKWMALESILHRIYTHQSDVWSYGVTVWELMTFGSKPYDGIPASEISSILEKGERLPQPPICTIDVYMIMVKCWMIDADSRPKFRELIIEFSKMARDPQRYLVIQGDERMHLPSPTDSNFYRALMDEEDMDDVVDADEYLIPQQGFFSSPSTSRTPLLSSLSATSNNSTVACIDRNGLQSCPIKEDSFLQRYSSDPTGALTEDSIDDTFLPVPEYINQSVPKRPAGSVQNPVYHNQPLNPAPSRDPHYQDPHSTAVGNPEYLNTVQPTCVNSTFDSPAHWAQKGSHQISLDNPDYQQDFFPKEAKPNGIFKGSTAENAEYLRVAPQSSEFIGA

Cc1ccc(-n2cnc3cc(Nc4nnc(C)c5ccccc45)ccc32)cc1
inhibition [1]: inactive
inhibition [2]: inactive
inhibition [3]: inactive
inhibition [4]: inactive
inhibition [5]: inactive
inhibition [6]: inactive
inhibition [7]: inactive
inhibition [8]: inactive
inhibition [9]: inactive

Fc1ccc(-c2n[nH]cc2-c2ccncc2)cc1Cl
inhibition [1]: inactive
inhibition [2]: inactive
inhibition [3]: Active
inhibition [4]: inactive
inhibition [5]: inactive
inhibition [6]: inactive
inhibition [7]: Active
inhibition [8]: inactive
inhibition [9]: inactive
